Laboratory results taken from ChEMBL document CHEMBL3352720, “Novel alkylphospholipid-DTC hybrids as promising agents against endocrine related cancers acting via modulation of Akt-pathway” (Eur J Med Chem, 2014).

Key:
HEK293 = assay: Antiproliferative activity against HEK293 cells assessed as inhibition of cell proliferation incubated for 18 hrs followed by MTT addition for 4 hrs by MTT assay; format: cell-based; conditions: Homo sapiens
Procedure, shortened: (§1)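 MTT assay. Cells were grown in DMEM with 10% FBS at 37 °C, 5% CO2, 90% relative humidity. 1 × 10⁴ cells per well were seeded and held 24 h, then exposed to compounds diluted in culture medium for 18 h. MTT (5 mg/mL stock) was added for a further 4 h.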

MCF7 [1] = assay: Antiproliferative activity against human MCF7 cells assessed as inhibition of cell proliferation incubated for 18 hrs followed by MTT addition for 4 hrs by MTT assay; format: functional, cell-based; procedure, shortened: as §1
MDA-MB-231 = assay: Antiproliferative activity against human MDA-MB-231 cells assessed as inhibition of cell proliferation incubated for 18 hrs followed by MTT addition for 4 hrs by MTT assay; format: functional, cell-based; procedure, shortened: as §1
[2] = Antiproliferative activity against human DU145 cells assessed as inhibition of cell proliferation incubated for 18 hrs followed by MTT addition for 4 hrs by MTT assay; format: functional, cell-based; conditions: DU-145; procedure, shortened: as §1
[3] = Antiproliferative activity against human PC3 cells assessed as inhibition of cell proliferation incubated for 18 hrs followed by MTT addition for 4 hrs by MTT assay; format: functional, cell-based; conditions: PC-3; procedure, shortened: as §1
MCF7 [4] = assay: Induction of cell cycle arrest in human MCF7 cells assessed as accumulation at S phase incubated for 24 hrs by propidium iodide staining based FACS assay (reference value: 45.21%); format: functional
MCF7 [5] = assay: Induction of apoptosis in human MCF7 cells assessed as necrotic cells level incubated for 24 hrs by annexin-V and propidium iodide staining based flow cytometry (reference value: 2.15%); format: functional
MCF7 [6] = assay: Induction of cell cycle arrest in human MCF7 cells assessed as accumulation at G0/G1 phase incubated for 24 hrs by propidium iodide staining based FACS assay (reference value: 53.32%); format: functional
MCF7 [7] = assay: Induction of cell cycle arrest in human MCF7 cells assessed as accumulation at sub-diploid phase incubated for 24 hrs by propidium iodide staining based FACS assay (reference value: 7.26%); format: functional
MCF7 [8] = assay: Induction of cell cycle arrest in human MCF7 cells assessed as accumulation at G2/M phase incubated for 24 hrs by propidium iodide staining based FACS assay (reference value: 1.47%); format: functional
MCF7 [9] = assay: Induction of mitochondrial membrane potential loss in human MCF7 cells assessed as increase in JC1 dye monomer green fluorescence incubated for 24 hrs by JC1 dye based flow cytometry (reference value: 1.78%); format: functional
MCF7 [10] = assay: Induction of apoptosis in human MCF7 cells assessed as early apoptotic cells level incubated for 24 hrs by annexin-V and propidium iodide staining based flow cytometry (reference value: 6.42%); format: functional
MCF7 [11] = assay: Induction of apoptosis in human MCF7 cells assessed as viable cells level incubated for 24 hrs by annexin-V and propidium iodide staining based flow cytometry (reference value: 89.58%); format: functional
MCF7 [12] = assay: Induction of apoptosis in human MCF7 cells assessed as late apoptotic cells level incubated for 24 hrs by annexin-V and propidium iodide staining based flow cytometry (reference value: 1.85%); format: functional

SMILES	IC50 (MCF7 [1]) [µM]	IC50 (MDA-MB-231) [µM]	IC50 (HEK293) [µM]	IC50 [2] [µM]	IC50 [3] [µM]	Activity (MCF7 [4]) [%]	Activity (MCF7 [5]) [%]	Activity (MCF7 [6]) [%]	Activity (MCF7 [7]) [%]	Activity (MCF7 [8]) [%]	Activity (MCF7 [9]) [%]	Activity (MCF7 [10]) [%]	Activity (MCF7 [11]) [%]	Activity (MCF7 [12]) [%]
CCCCCCOP(=O)(O)OCCSC(=S)N1CCCCCC1	55	17.2	70.5	77.4	> 100	–	–	–	–	–	–	–	–	–
CCCCCCOP(=O)(O)OCCSC(=S)N1CCCC1	100	54	> 100	> 100	> 100	–	–	–	–	–	–	–	–	–
CCCOP(=O)(O)OCCSC(=S)N1CCCCC1	> 100	68	> 100	> 100	> 100	–	–	–	–	–	–	–	–	–
CCCOP(=O)(O)OCCSC(=S)N1CCCC1	73	67	> 100	> 100	> 100	–	–	–	–	–	–	–	–	–
CCCCCCCCCCCCCCCCOP(=O)(O)OCCSC(=S)N1CCN(C)CC1	> 100	> 100	> 100	49.3	95.2	–	–	–	–	–	–	–	–	–
CCCCCCCCCCOP(=O)(O)OCCSC(=S)N1CCCC1	70	67	> 100	46.1	56.1	–	–	–	–	–	–	–	–	–
CCCCCCCCOP(=O)(O)OCCSC(=S)N1CCCCCC1	78	27	> 100	59.1	56.8	–	–	–	–	–	–	–	–	–
CCCCCCOP(=O)(O)OCCSC(=S)N1CCN(C)CC1	58	73	> 100	> 100	> 100	–	–	–	–	–	–	–	–	–
CCCCCCCCCCCCCCCCOP(=O)([O-])OCC[N+](C)(C)C [MILTEFOSINE]	34.7	2.08	–	25.8	19.9	33.07	2.15	64.8	3.48	2.14	50.05	44.84	43.6	9.43
CCCOP(=O)(O)OCCSC(=S)N1CCN(C)CC1	59	62	39.6	> 100	> 100	–	–	–	–	–	–	–	–	–
CCCCCCCCOP(=O)(O)OCCSC(=S)N1CCCC1	53	69	28.3	47.1	> 100	–	–	–	–	–	–	–	–	–

Second part, led by results:

IC50 (MCF7 [1]) [µM]	IC50 (MDA-MB-231) [µM]	SMILES	IC50 (HEK293) [µM]	IC50 [2] [µM]	IC50 [3] [µM]	Activity (MCF7 [4]) [%]	Activity (MCF7 [5]) [%]	Activity (MCF7 [6]) [%]	Activity (MCF7 [7]) [%]	Activity (MCF7 [8]) [%]	Activity (MCF7 [9]) [%]	Activity (MCF7 [10]) [%]	Activity (MCF7 [11]) [%]	Activity (MCF7 [12]) [%]
46	58.5	CCCCCCCCOP(=O)(O)OCCSC(=S)N1CCN(C)CC1	86	> 100	> 100	–	–	–	–	–	–	–	–	–
> 100	> 100	CCCCCCCCCCCCCCCCOP(=O)(O)OCCSC(=S)N1CCCCCC1	> 100	17.6	32.1	–	–	–	–	–	–	–	–	–
26	11.9	CCCCCCCCOP(=O)(O)OCCSC(=S)N1CCCCC1	69	> 100	> 100	–	–	–	–	–	–	–	–	–
43.3	11.4	CCCCCCCCCCOP(=O)(O)OCCSC(=S)N1CCCCCC1	70	23.9	32.9	–	–	–	–	–	–	–	–	–
99.6	29	CCCCCCCCCCOP(=O)(O)OCCSC(=S)N1CCN(C)CC1	> 100	82.3	80	–	–	–	–	–	–	–	–	–
62	85	CCCCCCOP(=O)(O)OCCSC(=S)N1CCCCC1	> 100	> 100	> 100	–	–	–	–	–	–	–	–	–
72	69	CCCCCCCCCCCCCCCCOP(=O)(O)OCCSC(=S)N1CCCC1	> 100	28.9	65.7	–	–	–	–	–	–	–	–	–
74	38	CCCOP(=O)(O)OCCSC(=S)N1CCCCCC1	54	86.1	> 100	–	–	–	–	–	–	–	–	–
